RAM inhibit: inhibitors of the yeast RAM network, primary screen, dse1pr::URA3 reporter, 5-FOA selection | S. cerevisiae dse1pr::URA3 reporter, 5-FOA growth OD615, 2 d; analog-sensitive cbk1-as2 kinase mutant strain | inhibition, % at 50 µM | 1.8% of 190,000 active;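 active = inhibition above a set limit, 3 SD over mean compound inhibition, cut at about 8.4% in these data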;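 also: inhibition rescues growth on 5-FOA so higher OD means more RAM inhibition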
Yeast life ext: compounds extending yeast replicative lifespan, primary screen, S. cerevisiae, OD615. inhibition of the nicotinamide effect, % at 10 µM. 0.68% of 130,000 active. S. cerevisiae growth with nicotinamide; deaD strain in restrictive glucose medium. AID 775, 2007;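 active = inhibition above a set limit, placed 3 SD over the median of all compounds, cut at about 26% in these data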
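Assay system: engineered S. cerevisiae DeaD replicative-lifespan strain, galactose-grown log-phase cells; medium: restrictive CSMM-D dextrose medium; also added: nicotinamide, 1.5 mM, co-present with compound; schedule: 48 h compound exposure at 30 °C, humidified; detection: absorbance at 615 nm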
Insulin prom inh: inhibitors of insulin promoter-driven GFP, primary screen, imaging, TRM-6 cells, eGFP reporter, cell count | reporter expression induced with tamoxifen | inhibition, % at 2 µM | 0.9% of 130,000 active;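 active = inhibition above the mean plus 3 SD, with well images judged a real hit on visual review, cut at about 60% in these data, passing the limit was not always enough; inconclusive = inhibition over the cutoff but images rejected on review; inactive = inhibition not above the cutoff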
BB579 growth dn: growth inhibitors of yeast BB579 in restrictive medium, primary screen, yeast lifespan-shortening project, S. cerevisiae | OD615, 48 h | inhibition, % at 10 µM | 0.51% of 140,000 active | AID 804, 2007;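 active = inhibition above a set limit, 3 SD over the mean compound inhibition, cut at about 44% in these data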
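System: Saccharomyces cerevisiae DeaD strain BB579, replicative lifespan model yeast. Buffer or medium: restrictive glucose-based CSMM-D medium. Doses: one dose, 10 µM compound with 0.25% DMSO. Timing: 4 h preincubation and 48 h exposure at 30 °C. Detection: turbidity as optical density at 615 nm. Benchmarks: amphotericin B 10 µg/mL, positive.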
Ins promoter up: insulin promoter activators in MIN6 cells, imaging, high-content screening, mouse beta cells. MIN6 insulin promoter-GFP reporter; stronger effect = higher value. z-score at 5 µM. 0.3% of 190,000 active;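 active = z-score above 3 at 5 µM with at least 500 cells counted in the well; inconclusive = wells under 500 cells, flagged as cytotoxic or low count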
Numbers stand for hits; . = inactive; ? = inconclusive; / = no result given; + = active, no number. In the library only some 3.1% were active in any assay of this set; here they are far more common.

SMILES	RAM inhibit	Yeast life ext	Insulin prom inh	BB579 growth dn	Ins promoter up
CCc1c(C)c(C#N)c2nc3ccccc3n2c1Cl	.	28	.	.	.
CCOC(=O)c1sc(NC(=O)c2cccnc2)c(C#N)c1C	.	29	.	.	.
Nc1cc(Cl)ccc1Oc1ccccc1	.	.	.	.	.
Cc1ccc(C(=O)Nc2ccc3c(c2)CCC3)o1	.	.	.	.	.
O=C1CC(c2ccccc2)CC(O)=C1C=NCCN1CCN(C(=O)Nc2ccccc2)CC1 (configuration not stated)	.	92	.	.	.
Cc1ccc(-c2cc3ccccc3nc2N2CCCC2)cc1	.	.	.	.	.
N#CCC(=O)N/N=C/c1cc(-c2ccccc2)n(-c2ccc(Cl)cc2)c1-c1ccccc1	.	/	.	/	.
NC(=S)NN=C1c2cc(S(=O)(=O)N3CCOCC3)ccc2-c2ccc(S(=O)(=O)N3CCOCC3)cc21	9.9	.	/	.	.
COc1ccc(/C=C/C(=O)Nc2ccccc2Cl)cc1S(=O)(=O)N1CCOCC1	/	/	/	/	.
CCOC(=O)N1CCN(C(=O)c2cc(S(=O)(=O)N3CCCC3)cn2C)CC1	.	.	/	.	3
COc1ccccc1NC(=O)/C(=C/c1cccc([N+](=O)[O-])c1)c1ccccc1	11	.	.	.	.
c1ccc(CSCc2nc3ccccc3[nH]2)cc1	.	.	76	.	.
CC(C)NC(=O)C1CCN(C2CCN(C(=O)c3scc4c3CCCC4)CC2)CC1	.	/	/	/	.
CCSc1ccccc1C(=O)Nc1cc(C)on1	.	.	.	.	.
CC1CN(CC(=O)Nc2ccccc2Sc2ccccc2)CC(C)O1 (configuration not stated)	.	27	.	.	.
CCC(C(=O)OCC(=O)Nc1cccc(OC)c1)c1ccccc1 (configuration not stated)	.	/	73	/	.
CN(c1cccc(NC(=O)CN(c2ccc(Cl)c(Cl)c2)S(=O)(=O)c2ccccc2)c1)S(C)(=O)=O	9.7	29	.	.	.
Cc1cccc(NC(=O)c2ccc(C(=O)c3ccccc3)o2)c1	.	/	.	/	.
Cc1nn(-c2ccccc2)c(C)c1C(=O)OCC(=O)N1CC(=O)Nc2ccccc21	.	.	93	.	.
NS(=O)(=O)c1ccc(Nc2nc3ccccc3nc2NS(=O)(=O)c2cccc([N+](=O)[O-])c2)cc1	8.6	/	/	/	.
O=S(=O)(Nc1ccc(-c2csc(-c3ccccc3)n2)cc1)c1ccc(F)cc1	.	.	.	69	.
Cc1ccc(S(=O)(=O)N2CCC(=O)N(C(COCc3cccc(C(F)(F)F)c3)Cc3ccccc3)CC2)cc1 (configuration not stated)	9.8	.	.	.	.
Cc1cccc(-c2noc(-c3ccno3)n2)c1	/	/	/	/	.
O=C(CC12CC3CC(CC(C3)C1)C2)NC(=S)N1CCCCC1	.	.	/	.	.
O=C(CCC(=O)N(CC(=O)NC1CCCC1)Cc1cccs1)Nc1nccs1	.	/	/	/	.
SMILES	RAM inhibit	Yeast life ext	Insulin prom inh	BB579 growth dn	Ins promoter up
O=C(N/N=C/C1CC2CCC1C2)c1c[nH]c2ccccc12 (configuration not stated)	.	/	/	/	.
Nc1cc(C(=O)O)c(Oc2ccc(Cl)cc2Cl)cc1C(=O)O	.	.	67	.	.
CSc1nccc(Oc2ccc(C#N)cc2)n1	.	.	.	.	.
Cc1nn(Cc2ccccc2)c(Cl)c1C(=O)OCc1nnc(-c2ccc(Cl)cc2)o1	8.6	.	/	.	.
COc1ccc(NS(=O)(=O)c2cc(NC(=O)c3ccc(C)s3)ccc2N2CCOCC2)cc1	/	/	/	/	.
CCc1ccc(N(C(=O)Cc2cccs2)C(C(=O)NC2CCCCC2)c2cn(C)nc2C)cc1 (configuration not stated)	8.5	.	.	.	/
O=C(CSc1ccc(Cl)cc1)N1CCN(c2ncc(C(F)(F)F)cc2Cl)CC1	11	.	.	.	/
CCn1c2ccc(C)cc2c2nc3cc(C(=O)O)ccc3nc21	.	.	/	96	.
Cc1ccc2nc(-c3ccc(NC(=O)CCN4C(=O)c5ccccc5C4=O)cc3)sc2c1	.	.	/	.	.
CSc1c(CC(=O)Nc2ccc(F)cc2)n(Cc2ccccc2)c2ccccc12	.	.	/	.	.
COc1ccc(-c2nc(SC)n(S(=O)(=O)c3ccccc3)n2)cc1	.	/	90	.	.
O=C(N/N=C/c1cccc(Cl)c1)C(c1ccncc1)N1CCOCC1 (configuration not stated)	/	/	/	/	.
O=C(Nc1ccc(Cl)cc1)/C(=C/c1cccc(O)c1)c1nc2ccccc2s1	8.5	.	.	.	.
CCCCCCOc1ccc(-c2ccc(C#N)cn2)cc1	10	.	.	.	.
CCC(=O)N1CCN(CCN=CC2=C(O)CC(c3cccs3)CC2=O)CC1 (configuration not stated)	.	53	.	.	.
CC(NC(=S)Nc1ccccc1C(F)(F)F)C1CC2CCC1C2 (configuration not stated)	.	/	/	/	.
Cc1nc2ccccc2c(C)c1C(=O)c1ccccc1	.	/	.	/	.
O=c1nc(N2CCOCC2)ccn1-c1nc(-c2ccccc2)sc1-c1ccccc1	/	/	/	/	.
CCC(=O)Nc1ccc(C(=O)CSc2nc3ccc(C)cc3[nH]2)cc1	.	.	.	.	.
CC(C)C1Oc2cc3oc(=O)ccc3cc2C1=O (configuration not stated)	.	/	/	/	.
CCN(CC)c1ccc(/C=N/NC(=O)CCC(=O)NCc2ccccc2)c(O)c1	.	.	.	.	.
CCCCCCCCn1c(=O)c(C(=O)OCC)c(O)c2ccccc21	.	39.1	.	.	/
Cc1cccc(N=C2Sc3nc4c(C)c(C)ccc4cc3CN2CCN2CCOCC2)c1	.	.	/	99	.
CCC(C(=O)OCC(=O)Nc1cccc(S(=O)(=O)NC2=NCCCCC2)c1)c1ccccc1 (configuration not stated)	.	/	/	/	4
Cc1ccc(NC(=O)CCC(=O)OCC(=O)c2ccc(-c3ccccc3)cc2)cc1	.	.	.	.	/
SMILES	RAM inhibit	Yeast life ext	Insulin prom inh	BB579 growth dn	Ins promoter up
COc1ccc(/C=N/Nc2nc(Nc3ccccc3)nc(N3CCCCC3)n2)cc1OC	.	.	.	.	/
CCC1C(=O)N=C(SCC(=O)Nc2ccc(S(N)(=O)=O)cc2)NC1=O (configuration not stated)	.	/	.	/	.
CCCCN=Cc1c(C)[nH]n(-c2ccccc2)c1=S	.	/	.	/	.
CC(C1CC1)N(Cc1ccccc1)C(=S)Nc1cccc(C(F)(F)F)c1 (configuration not stated)	.	31	.	.	.
Cc1ccc(C)c(SCC(=O)Nc2cc(C)nn2-c2ccc(F)cc2)c1	8.6	.	/	.	.
C=CCNc1nc(S(=O)Cc2ccc(C)cc2)nc2c1CCCC2 (configuration not stated)	.	/	73	/	.

From PubChem BioAssay
